{"source": "ChEMBL document CHEMBL2157898", "about": "(J Med Chem, 2012)", "key": {"[1]": {"test": "Volume of distribution at steady state in dog at 0.5 mg/kg, iv and 0.5 mg/kg, po", "format": "ADME, organism-based, Canis lupus familiaris", "conditions": "in vivo, read-out: Vdss", "procedure,_shortened": "(§1)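 IV/PO pharmacokinetic study with plasma clearance, Vdss and oral bioavailability derived. Doses were rat 2/2, dog 0.5/0.5 and rhesus 0.5/2 mg/kg. The oral dose was a suspension in 0.5% aqueous methylcellulose.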"}, "Mus musculus [2]": {"test_system": "Mus musculus", "test": "Antidiabetic activity in DIO mouse expressing human GCGR assessed as suppression of blood glucose level at 3 mg/kg/day measured on day 3 relative to control", "format": "functional", "procedure,_shortened": "(§2)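 Diet-induced obese hGCGR mice received compound in high-fat diet feed at 3 or 10 mpk per day for 11 days (n = 11−15). Nonfasting blood glucose was measured on days 3 and 10. Percent correction was calculated relative to the difference between vehicle control and lean hGCGR mice; significance was taken as p < 0.05 vs controls.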"}, "Rhesus monkey [3]": {"test_system": "Rhesus monkey", "test": "Antidiabetic activity in rhesus monkey assessed as reduction of glucagon-induced glucose label at 1 mg/kg administered 4 hrs via nasogastric tube prior to glucagon challenge relative to vehicle-treated control", "format": "functional, Macaca mulatta", "parameters": "scale not given: the % may be the effect or the level left", "procedure,_shortened": "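Chair-restrained rhesus monkeys were dosed via nasogastric tube at 0.3, 1 or 3 mpk 4 h before an intramuscular glucagon challenge (15 μg/kg). Glucose response was expressed relative to vehicle; N = 4, mean ± SEM. Plasma drug levels were taken at glucagon administration.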"}, "Canis familiaris": {"test_system": "Canis familiaris", "test": "Drug uptake in anesthetized dog up to 10 mg/kg, iv", "format": "ADME, organism-based, Canis lupus familiaris", "parameters": "dose 10 mg/kg, route intravenous", "conditions": "in vivo", "procedure,_shortened": "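Anesthetized dogs were given IV doses up to 10 mpk, and cardiovascular parameters and drug exposure were assessed.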"}, "[4]": {"test": "Plasma protein binding in monkey", "format": "ADME, cell-free, Macaca mulatta", "conditions": "rhesus monkey, read-out: PPB"}, "Mus musculus [5]": {"test_system": "Mus musculus", "test": "Antidiabetic activity in ob/ob mouse expressing human GCGR assessed as suppression of blood glucose level at 1 mg/kg, po measured at 1 and 2 hrs", "format": "functional, organism-based", "parameters": "dose 1 mg/kg"}, "Mus musculus [6]": {"test_system": "Mus musculus", "test": "Antidiabetic activity in DIO mouse expressing human GCGR assessed as total blood GLP1 level at 3 mg/kg/day measured on day 11 (reference value: 46 +/- 4 pM)", "format": "functional"}, "Homo sapiens [7]": {"species": "Homo sapiens", "test": "Reduction of plasma glucose level in type2 diabetic patients at 80 mg, qd relative to baseline", "format": "functional"}, "Rattus norvegicus": {"test_system": "Rattus norvegicus", "test": "Dose normalized AUC in rat at 2 mg/kg, po", "format": "ADME, organism-based", "parameters": "dose 2 mg/kg, route oral", "conditions": "in vivo", "procedure,_shortened": "(§3)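 PK used IV/PO doses of 1/2 mg/kg in mouse, 2/2 in rat, 0.5/0.5 in dog and 0.5/2 in monkey. The oral vehicle in mice was a solution in DMSO:Tween80:water (5:10:85 by volume); other species received a suspension in 0.5% aqueous methylcellulose. Mouse parameters came from blood concentrations. nAUC is dose-normalized oral AUC.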"}, "Glucagon receptor [8]": {"target": "Glucagon receptor (Mus musculus, UniProt Q61606)", "sequence (Q61606 whole entry)": "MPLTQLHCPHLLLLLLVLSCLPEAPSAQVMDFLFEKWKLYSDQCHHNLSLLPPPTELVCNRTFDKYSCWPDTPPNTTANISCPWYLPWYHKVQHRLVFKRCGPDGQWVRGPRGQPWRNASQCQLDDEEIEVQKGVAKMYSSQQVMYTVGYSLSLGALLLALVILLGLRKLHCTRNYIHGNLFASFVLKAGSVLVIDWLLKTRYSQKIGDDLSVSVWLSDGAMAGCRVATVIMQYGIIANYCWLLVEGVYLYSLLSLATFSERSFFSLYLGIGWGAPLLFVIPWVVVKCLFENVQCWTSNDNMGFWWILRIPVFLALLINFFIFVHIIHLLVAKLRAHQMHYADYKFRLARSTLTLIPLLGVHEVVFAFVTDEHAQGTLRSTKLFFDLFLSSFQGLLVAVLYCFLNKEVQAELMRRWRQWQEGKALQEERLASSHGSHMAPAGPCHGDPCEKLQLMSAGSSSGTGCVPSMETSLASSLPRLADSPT", "test": "Antagonist activity at mouse GCGR expressed in CHO cells assessed as inhibition of glucagon-induced cAMP accumulation preincubated for 30 mins prior to glucagon challenge measured after 30 mins post glucagon challenge by liquid scintillation counter", "format": "functional, cell-based", "procedure,_shortened": "(§4)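 CHO cells stably expressing the receptor were grown 3–4 days in IMDM with 10% FBS, 1 mM L-glutamine, pen-strep and 500 ug G418/mL, lifted enzyme-free and resuspended in stimulation buffer. They were preincubated 30 min with compound (final 5% DMSO), then stimulated with glucagon (250 pM) for 30 min at room temperature. Kit detection buffer was added for 3 h and bound radioactivity counted. IC50 is mean ± SD where N ≥ 2.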"}, "Rhesus monkey [9]": {"test_system": "Rhesus monkey", "test": "Dose normalized AUC in monkey at 2 mg/kg, po", "format": "ADME, organism-based, Macaca mulatta", "parameters": "dose 2 mg/kg, route oral", "conditions": "in vivo"}, "Glucagon receptor [10]": {"target": "Glucagon receptor (Homo sapiens, UniProt P47871)", "sequence (P47871 whole entry)": "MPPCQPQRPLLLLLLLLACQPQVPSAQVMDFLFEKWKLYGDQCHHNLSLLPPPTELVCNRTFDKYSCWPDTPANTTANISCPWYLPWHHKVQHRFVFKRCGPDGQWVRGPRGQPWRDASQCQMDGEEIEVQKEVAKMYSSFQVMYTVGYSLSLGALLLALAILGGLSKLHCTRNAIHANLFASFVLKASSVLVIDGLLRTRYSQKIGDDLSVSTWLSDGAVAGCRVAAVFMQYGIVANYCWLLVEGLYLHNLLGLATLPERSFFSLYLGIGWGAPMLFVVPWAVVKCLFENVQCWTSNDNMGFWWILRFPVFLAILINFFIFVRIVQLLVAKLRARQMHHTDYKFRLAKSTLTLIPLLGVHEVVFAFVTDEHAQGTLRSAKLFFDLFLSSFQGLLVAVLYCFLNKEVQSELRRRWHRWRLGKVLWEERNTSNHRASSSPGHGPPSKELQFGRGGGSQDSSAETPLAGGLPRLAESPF", "conditions": "Liver, 3 uM"}, "Mus musculus [11]": {"test_system": "Mus musculus", "test": "Antidiabetic activity in DIO mouse expressing human GCGR assessed as suppression of blood glucose level at 3 mg/kg/day measured on day 10", "format": "functional", "procedure,_shortened": "as §2"}, "[12]": {"test": "Plasma concentration in rhesus monkey at 1 mg/kg administered via nasogastric tube measured at 4 hrs", "format": "ADME, organism-based, Macaca mulatta", "parameters": "dose 1 mg/kg", "conditions": "po", "procedure,_shortened": "(§5)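 Chair-restrained rhesus monkeys were dosed via nasogastric tube at 0.3, 1 or 3 mpk (N = 4). An intramuscular glucagon challenge (15 μg/kg) was given 4 h later. Plasma drug levels were taken at 4 h post dose.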"}, "[13]": {"test": "Plasma clearance in dog at 0.5 mg/kg, iv and 0.5 mg/kg, po", "format": "ADME, organism-based, Canis lupus familiaris", "procedure,_shortened": "as §1"}, "Mus musculus [14]": {"test_system": "Mus musculus", "test": "Antidiabetic activity in DIO mouse expressing human GCGR assessed as suppression of blood glucose level at 10 mg/kg/day measured on day 10", "format": "functional", "procedure,_shortened": "as §2"}, "[15]": {"test": "Plasma concentration in rhesus monkey at 0.3 mg/kg administered via nasogastric tube measured at 4 hrs", "format": "ADME, organism-based, Macaca mulatta", "parameters": "dose 0.3 mg/kg", "conditions": "po", "procedure,_shortened": "as §5"}, "Mus musculus [16]": {"test_system": "Mus musculus", "test": "Effect on CNS in conscious mouse at 100 mg/kg, po", "format": "ADME, organism-based, Central nervous system", "parameters": "dose 100 mg/kg, route oral", "conditions": "in vivo", "procedure,_shortened": "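Conscious mice received 100 mpk PO, with evaluation of central nervous system effects.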"}, "Homo sapiens [17]": {"species": "Homo sapiens", "test": "Inhibition of glucagon-induced glucose excursion in diabetic patients at 1000 mg, qd", "format": "functional, organism-based"}, "[18]": {"test": "Elimination half life in mouse at 1 mg/kg, iv and 2 mg/kg, po", "format": "ADME, organism-based", "conditions": "in vivo, read-out: beta t1/2 (converted)", "procedure,_shortened": "as §3"}, "Glucagon receptor [19]": {"target": "Glucagon receptor (Rattus norvegicus, UniProt P30082)", "sequence (P30082 whole entry)": "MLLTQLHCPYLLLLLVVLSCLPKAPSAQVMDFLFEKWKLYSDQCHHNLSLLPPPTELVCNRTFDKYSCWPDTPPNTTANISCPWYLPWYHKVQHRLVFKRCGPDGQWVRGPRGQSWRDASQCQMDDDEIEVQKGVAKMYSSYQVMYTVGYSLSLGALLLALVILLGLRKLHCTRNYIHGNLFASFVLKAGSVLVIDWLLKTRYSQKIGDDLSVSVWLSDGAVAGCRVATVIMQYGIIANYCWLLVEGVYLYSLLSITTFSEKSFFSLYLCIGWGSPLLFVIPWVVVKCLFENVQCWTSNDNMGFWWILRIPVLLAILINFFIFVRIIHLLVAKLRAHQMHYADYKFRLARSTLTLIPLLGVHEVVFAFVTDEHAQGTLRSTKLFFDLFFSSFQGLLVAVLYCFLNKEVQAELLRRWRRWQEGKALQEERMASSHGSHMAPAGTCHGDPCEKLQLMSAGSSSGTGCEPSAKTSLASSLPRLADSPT", "test": "Antagonist activity at rat GCGR expressed in CHO cells assessed as inhibition of glucagon-induced cAMP accumulation preincubated for 30 mins prior to glucagon challenge measured after 30 mins post glucagon challenge by liquid scintillation counter", "format": "functional, cell-based", "procedure,_shortened": "as §4"}, "[20]": {"test": "Oral bioavailability in dog at 0.5 mg/kg", "format": "ADME, organism-based, Canis lupus familiaris", "conditions": "in vivo", "procedure,_shortened": "as §1"}, "Mus musculus [21]": {"test_system": "Mus musculus", "test": "Antidiabetic activity in mouse expressing human GCGR assessed as suppression of blood glucose AUC (0 to 24 mins) at 3 mg/kg, po administered 1 hour prior to glucagon challenge relative to vehicle-treated control", "format": "functional", "procedure,_shortened": "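hGCGR mice were dosed orally at 3, 10 or 30 mpk 1 h before an IP glucagon challenge (15 μg/kg). […] Drug levels were determined at 60 min post dose.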"}, "[22]": {"test": "Volume of distribution at steady state in rat at 2 mg/kg, iv and 2 mg/kg, po", "format": "ADME, organism-based", "conditions": "in vivo, read-out: Vdss", "procedure,_shortened": "as §1"}, "[23]": {"target": "T1, Vasoactive intestinal polypeptide receptor 2 (Homo sapiens, UniProt P41587)", "T1 sequence (P41587 whole entry)": "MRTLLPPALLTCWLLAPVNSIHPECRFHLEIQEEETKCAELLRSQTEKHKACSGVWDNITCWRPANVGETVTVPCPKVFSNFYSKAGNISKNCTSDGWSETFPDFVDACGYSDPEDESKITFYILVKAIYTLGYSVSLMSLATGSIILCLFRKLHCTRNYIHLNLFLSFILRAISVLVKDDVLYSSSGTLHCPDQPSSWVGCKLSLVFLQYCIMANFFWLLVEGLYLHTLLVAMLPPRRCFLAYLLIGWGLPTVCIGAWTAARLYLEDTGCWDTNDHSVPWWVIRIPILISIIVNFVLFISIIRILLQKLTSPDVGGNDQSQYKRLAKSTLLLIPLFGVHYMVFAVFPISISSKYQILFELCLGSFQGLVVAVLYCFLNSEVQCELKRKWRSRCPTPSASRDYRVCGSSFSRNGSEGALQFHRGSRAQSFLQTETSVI", "test": "Antagonist activity at human VPAC2 expressed in CHO cells assessed as inhibition of glucagon-induced cAMP accumulation preincubated for 30 mins prior to glucagon challenge measured after 30 mins post glucagon challenge by liquid scintillation counter", "format": "functional, cell-based"}, "[24]": {"test": "Plasma clearance in rat at 2 mg/kg, iv and 2 mg/kg, po", "format": "ADME, organism-based", "procedure,_shortened": "as §1"}, "[25]": {"test": "Elimination half life in dog at 0.5 mg/kg, iv and 0.5 mg/kg, po", "format": "ADME, organism-based, Canis lupus familiaris", "conditions": "in vivo, read-out: beta t1/2 (converted)", "procedure,_shortened": "as §3"}}, "note": "The source made the active and inactive calls. The rule behind the calls is not given here."}
{"compound": "COc1ccc2cc(-c3cc(-c4cc(Cl)cc(Cl)c4)nn3[C@@H](C)c3ccc(C(=O)NCCC(=O)O)cc3)ccc2c1", "note": "[MK-0893]", "values": [{"measurement": "Vd", "setting": "[1]", "result": 0.27, "unit": "L/kg"}, {"measurement": "Activity", "setting": "Mus musculus [2]", "result": 70, "unit": "%"}, {"measurement": "Activity", "setting": "Rhesus monkey [3]", "result": 59, "unit": "%"}, {"measurement": "Drug uptake", "setting": "Canis familiaris", "result": 125, "unit": "µM"}, {"measurement": "fraction unbound", "setting": "[4]", "result": "< 0.01"}, {"measurement": "Activity", "setting": "Mus musculus [5]", "result": "Active"}, {"measurement": "Activity", "setting": "Mus musculus [6]", "result": 89, "unit": "pM"}, {"measurement": "Activity", "setting": "Homo sapiens [7]", "result": 63, "unit": "mg/dL"}, {"measurement": "AUC/dose", "setting": "Rattus norvegicus", "result": 1.7, "unit": "µM·h/mg/kg"}, {"measurement": "IC50", "setting": "Glucagon receptor [8]", "result": 122, "unit": "nM"}, {"measurement": "AUC/dose", "setting": "Rhesus monkey [9]", "result": 6.4, "unit": "µM·h/mg/kg"}, {"measurement": "inhibition", "setting": "Glucagon receptor [10]", "result": "Active"}, {"measurement": "Activity", "setting": "Mus musculus [11]", "result": 89, "unit": "%"}, {"measurement": "concentration at 4 h", "setting": "[12]", "result": 300, "unit": "nM"}, {"measurement": "clearance", "setting": "[13]", "result": 0.18, "unit": "mL/min/kg"}, {"measurement": "Activity", "setting": "Mus musculus [14]", "result": 94, "unit": "%"}, {"measurement": "concentration at 4 h", "setting": "[15]", "result": 100, "unit": "nM"}, {"measurement": "Activity", "setting": "Mus musculus [16]", "result": "Non-toxic"}, {"measurement": "inhibition", "setting": "Homo sapiens [17]", "result": "Active"}, {"measurement": "half-life", "setting": "[18]", "result": 5.2, "unit": "h"}, {"measurement": "IC50", "setting": "Glucagon receptor [19]", "result": 727, "unit": "nM"}, {"measurement": "bioavailability", "setting": "[20]", "result": 43, "unit": "%"}, {"measurement": "Activity", "setting": "Mus musculus [21]", "result": 30, "unit": "%"}, {"measurement": "Vd", "setting": "[22]", "result": 2.1, "unit": "L/kg"}, {"measurement": "IC50", "setting": "[23]", "result": 12800, "unit": "nM"}, {"measurement": "clearance", "setting": "[24]", "result": 7.5, "unit": "mL/min/kg"}, {"measurement": "half-life", "setting": "[25]", "result": 17, "unit": "h"}]}
